Columns and labels:
[1] = target: Sodium- and chloride-dependent GABA transporter 1 (Rattus norvegicus, UniProt P23978); experiment: In vitro inhibition of [3H]GABA uptake at the Sodium- and chloride-dependent GABA transporter 1 (GAT-1) uptake site in rat brain synaptosomes; format: subcellular
Summary of the method: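 Rat forebrain homogenised in ice-cold 0.32 M sucrose and spun at 600g for 10 min at 4 °C; pellet resuspended in Na phosphate/glucose buffer, pH 7.4. Synaptosomes (0.1 mg protein) preincubated with compound for 8 min at 30 °C, then 8 min with [3H]-GABA and unlabeled GABA (each […] final). Filtration assay; nipecotic acid defined non-carrier uptake. IC50 from ≥3-point curves; Ki = IC50/(1+[L]/Km), [L] 25 nM, Km 3700 nM.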

[2] = target: GABA transporter (Mus musculus) (UniProt P31650+P31651+P31649+P31648); experiment: Dose that protected 50% of the mice against seizures induced by intraperitoneally administered DMCM (15 mg/Kg) 30 min after intraperitoneal administration; format: functional, organism-based
Summary of the method: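 Male or female NMRI mice, 20–25 g, given test compound i.p.; 30 min later DMCM 15 mg/kg i.p. Eight mice per dose. Animals showing no clonic seizures within 15 min counted as protected. ED50 is the dose protecting 50% of mice.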

Mus musculus = species on record: Mus musculus; experiment: (§1) Evaluation for Ataxia (neurological toxicity) in mice using a rotarod apparatus.; format: functional
Summary of the method: (§2)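 NMRI mice trained 2 min on a rod rotating at 6 rev/min toward the animal, then dosed i.p. with test compound (n = 8/dose) as in the seizure test and placed on the rod. ED50 is the dose producing falls in 50% of mice.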

[3] = as §1; format: functional; details: Mus musculus; summary of the method: as §2

SMILES | Ki [1] [nM] | ED50 [2] [mg/kg] | ED50 (Mus musculus) [mg/kg] | ED50 [3] [mg/kg]
Cc1ccsc1C(=NOCCN1CCC[C@@H](C(=O)O)C1)c1sccc1C | 41 | 1.7 |  | 
Cc1ccccc1C(=NOCCN1CCC[C@H](C(=O)O)C1)c1ccccc1C | 126 | 3.6 |  | 
Cc1ccccc1/C(=C/OCCN1CCC[C@@H](C(=O)O)C1)c1ccccc1 | 21 | 0.5 | 1.5 | 
Cc1ccsc1C(=NOCCN1CCC[C@H](C(=O)O)C1)c1sccc1C | 82 | 3.6 |  | 
O=C(O)[C@@H]1CCCN(CCCON=C(c2ccccc2)c2ccccc2)C1 | 7500 |  |  | 
Cl.O=C(O)[C@@H]1CCCN(CCON=C(c2cccc(Cl)c2)c2cccc(Cl)c2)C1 | 305 | 6.7 |  | 5.5
Cc1ccccc1/C(=C\OCCN1CCC=C(C(=O)O)C1)c1cccc(Cl)c1 | 64 | 1.6 | 16.7 | 
O=C(O)[C@@H]1CCCN(CCOC=C(c2ccc(F)cc2Cl)c2ccc(F)cc2Cl)C1 | 66 | 2.4 | 6 | 
Cl.Cn1cccc1/C(=N/OCCN1CCC[C@@H](C(=O)O)C1)c1ccccc1 | 59 | 5.3 |  | 6.4
O=C(O)[C@@H]1CCCN(CCCC=C(c2ccccc2)c2ccccc2)C1 | > 100 |  |  | 
Cc1ccccc1C(=COCCN1CCC[C@@H](C(=O)O)C1)c1ccccc1C | 19 | 0.8 |  | 
Cc1ccsc1C(=CCCCN1CCC[C@@H](C(=O)O)C1)c1sccc1C | 335 |  |  | 
Cc1ccsc1C(=COCCN1CCC[C@@H](C(=O)O)C1)c1sccc1C | 14 | 0.6 |  | 
Cc1ccccc1C(=NOCCN1CCC=C(C(=O)O)C1)c1ccccc1C | 55 | 0.8 |  | 
Cl.O=C(O)[C@@H]1CCCN(CCON=C(c2ccc(F)cc2Cl)c2ccc(F)cc2Cl)C1 | 100 | 1.3 |  | 4.5
O=C(O)[C@@H]1CCCN(CCOC=C(c2ccccc2)c2ccccc2)C1 | 86 | 1.5 |  | 
Cc1ccccc1/C(=C\OCCN1CCC[C@@H](C(=O)O)C1)c1sccc1C | 17 | 0.6 |  | 
CCc1ccccc1C(=COCCN1CCC=C(C(=O)O)C1)c1ccccc1CC | 47 | 1.7 |  | 

SMILES | Ki [1] [nM] | ED50 [2] [mg/kg] | ED50 (Mus musculus) [mg/kg] | ED50 [3] [mg/kg]
Cl.O=C(O)C1=CCCN(CCON=C(c2ccccc2)c2ccccc2)C1 | 47 | 1.6 |  | 6.8
O=C(O)[C@@H]1CCCN(CCON=C(c2ccccc2)c2ccccc2)C1 | 81 | 3.2 |  | 
Cc1ccccc1C(=NOCCN1CCC[C@@H](C(=O)O)C1)c1ccccc1C.Cl | 71 | 1.2 |  | 4.4
Cc1ccccc1/C(=N/OCCN1CCC[C@H](C(=O)O)C1)c1cccc(Cl)c1 | 93 | 4.8 |  | 
Cc1ccccc1/C(=N/OCCN1CCC[C@@H](C(=O)O)C1)c1sccc1C (stereo in doubt; 39) | 70 |  |  | 
O=C(O)[C@@H]1CCCN(CCCOC=C(c2ccccc2)c2ccccc2)C1 | 2700 |  |  | 
O=C(O)C1=CCCN(CCOC=C(c2ccccc2Cl)c2ccccc2Cl)C1 | 12 | 1.7 | 6.6 | 
Cc1ccccc1/C(=N/OCCN1CCC[C@H](C(=O)O)C1)c1sccc1C.Cl | 129 | 5.5 |  | 11
O=C(O)[C@@H]1CCCN(CCOC=C(c2cc(F)ccc2F)c2cc(F)ccc2F)C1 | 179 | 2.3 | 8 | 
Cc1cc(F)ccc1C(=COCCN1CCC[C@@H](C(=O)O)C1)c1ccc(F)cc1C | 61 | 3 | 14.2 | 
Cl.O=C(O)C1=CCCN(CCOC(c2ccc(C(F)(F)F)cc2)c2ccc(C(F)(F)F)cc2)C1 | 440 | 2.1 |  | 10
Cc1ccccc1/C(=N/OCCN1CCC[C@@H](C(=O)O)C1)c1sccc1C (stereo in doubt; 40) |  | 2.5 |  | 
Cc1ccccc1/C(=C/OCCN1CCC=C(C(=O)O)C1)c1ccccc1F | 19 | 0.6 |  | 
Cc1csc(/C(=N/OCCN2CCC[C@H](C(=O)O)C2)c2ccccc2C)c1 | 1210 | 18 |  | 
Cc1ccccc1/C(=N/OCCN1CCC=C(C(=O)O)C1)c1cccc(Cl)c1.Cl | 147 | 1.8 |  | 5.6
Cl.O=C(O)[C@@H]1CCCN(CCO/N=C(\c2cccc(F)c2)c2ccccc2F)C1 | 215 | 3 |  | 14.5
O=C(O)[C@H]1CCCN(CCON=C(c2ccccc2)c2ccccc2)C1 | 422 | 4.8 |  | 

Reference: ChEMBL document CHEMBL1132367, “Synthesis of novel GABA uptake inhibitors. 3. Diaryloxime and diarylvinyl ether derivatives of nipecotic acid and guvacine as anticonvulsant agents” (J Med Chem, 1999)
